Results on 13 molecules are retold here after ChEMBL document CHEMBL1141143, “Novel 17beta-substituted conformationally constrained neurosteroids that modulate GABA A receptors” (J Med Chem, 2005).

The assay concerns the target GABA-A receptor; anion channel (Rattus norvegicus) (UniProt O09028+P15431+P18506+P18508+P19969+P20236+P23574+P23576+P28471+P28473+P30191+P62813+P63079+P63138+Q91ZM7+Q9ES14). Briefly: Displacement of [3H]EBOB from GABA-A receptors of rat cerebellum. The class given is tissue-based. Summed up: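 Rat cerebellar synaptosomal membranes: homogenized in 0.32 M sucrose, differentially centrifuged, water-lysed, Tris HCl (pH 7.4) washed, frozen; thawed membranes spun in 50 mM Tris HCl with 0.2 M NaCl. Incubated 2 h at 25 °C with 1 nM [3H]EBOB; nonspecific binding with 50 µM picrotoxin. Duplicates filtered on GF/B. Specific binding ratio with/without steroid fitted by nonlinear regression; mean ± SEM.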

`C#C[C@@H](OC)[C@H]1CC[C@H]2[C@@H]3CC[C@H]4C[C@H](O)CC[C@]4(C)[C@H]3CC[C@]12C` displayed a Ks of 802 nM.
Consider `C#C[C@@H](O)[C@H]1CC[C@H]2[C@@H]3CC[C@H]4C[C@H](O)CC[C@]4(C)[C@H]3CC[C@]12C`, for which the Ks amounted to 145 nM.
Molecule `COc1ccc(C#C[C@H](O)[C@H]2CC[C@H]3[C@@H]4CC[C@H]5C[C@H](O)CC[C@]5(C)[C@H]4CC[C@]23C)cc1` gave a Ks of 1640 nM.
The molecule `Cc1ccc(C#C[C@H]2CC[C@H]3[C@@H]4CC[C@H]5C[C@H](O)CC[C@]5(C)[C@H]4CC[C@]23C)cc1` came in with a Ks of 4100 nM.
For `C=C=C[C@@H](O)[C@H]1CC[C@H]2[C@@H]3CC[C@H]4C[C@H](O)CC[C@]4(C)[C@H]3CC[C@]12C`, the Ks was found to be 2.8 nM.
`C#CC(=O)[C@H]1CC[C@H]2[C@@H]3CC[C@H]4C[C@H](O)CC[C@]4(C)[C@H]3CC[C@]12C` displayed a Ks of 844 nM.
To `C=C=C[C@H](O)[C@H]1CC[C@H]2[C@@H]3CC[C@H]4C[C@H](O)CC[C@]4(C)[C@H]3CC[C@]12C` belongs 810 nM.
Consider `CC(=O)[C@H]1CC[C@H]2[C@@H]3CC[C@H]4C[C@H](O)CC[C@]4(C)[C@H]3CC[C@]12C`, for which the Ks came to 198 nM.
`C[C@]12CC[C@@H](O)C[C@@H]1CC[C@@H]1[C@@H]2CC[C@]2(C)[C@@H](C#CBr)CC[C@@H]12` registered a Ks of 350 nM.
Next, `CC(O)C#C[C@H]1CC[C@H]2[C@@H]3CC[C@H]4C[C@H](O)CC[C@]4(C)[C@H]3CC[C@]12C` (stereo partly drawn): 946 nM; `C#C[C@H](OC)[C@H]1CC[C@H]2[C@@H]3CC[C@H]4C[C@H](O)CC[C@]4(C)[C@H]3CC[C@]12C`: 924 nM; `C#C[C@H](O)[C@H]1CC[C@H]2[C@@H]3CC[C@H]4C[C@H](O)CC[C@]4(C)[C@H]3CC[C@]12C`: 494 nM.
Next, `COc1ccc(C#C[C@@H](O)[C@H]2CC[C@H]3[C@@H]4CC[C@H]5C[C@H](O)CC[C@]5(C)[C@H]4CC[C@]23C)cc1`: 870 nM.
